Reference: ChEMBL document CHEMBL4665832, “Benzylidene thiazolidinediones: Synthesis, in vitro investigations of antiproliferative mechanisms and in vivo efficacy determination in combination with Imatinib” (Bioorg Med Chem Lett, 2020)
Blank lines part the entries; values can stand above or below the compound they belong to. Active and inactive are the calls of the source. No cut-off for these calls is given here.

Key:
[1] = Cytotoxicity against hepatocytes (unknown origin) assessed as cell growth by MTT assay relative to control; format: cell-based, Hepatocyte; parameters: concentration or dose not given beside the values
[2] = tested on: HL-60; test: Antiproliferative activity against human HL-60 cells assessed as cell growth inhibition; format: functional
Method in brief: (§1)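 Cell lines screened for growth inhibition and GI₅₀ derived. Each value is the mean of 3 independent experiments.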

[3] = tested on: Jurkat; test: Antiproliferative activity against human Jurkat cells assessed as cell growth inhibition; format: functional; method in brief: as §1
[4] = tested on: MOLT-4; test: Antiproliferative activity against human MOLT-4 cells assessed as cell growth inhibition; format: functional; method in brief: as §1
[5] = tested on: U-937; test: Antiproliferative activity against human U-937 cells assessed as cell growth inhibition; format: functional; method in brief: as §1
[6] = tested on: DU-145; test: Antiproliferative activity against human DU-145 cells assessed as cell growth inhibition; format: functional; method in brief: as §1
[7] = tested on: MDA-MB-435; test: Antiproliferative activity against human MDA-MB-435 cells assessed as cell growth inhibition; format: functional; method in brief: as §1
[8] = tested on: HOP-62; test: Antiproliferative activity against human HOP-62 cells assessed as cell growth inhibition; format: functional; method in brief: as §1
[9] = tested on: PC-3; test: Antiproliferative activity against human PC-3 cells assessed as cell growth inhibition; format: functional; method in brief: as §1
[10] = tested on: MCF7; test: Antiproliferative activity against human MCF7 cells assessed as cell growth inhibition; format: functional; method in brief: as §1
[11] = tested on: K562; test: Antiproliferative activity against human K562 cells assessed as cell growth inhibition; format: functional; method in brief: as §1
[12] = Antiproliferative activity against human GURAV cells assessed as cell growth inhibition; format: functional; method in brief: as §1
[13] = tested on: KB; test: Antiproliferative activity against human KB cells assessed as cell growth inhibition; format: functional; method in brief: as §1
[14] = tested on: K562; test: Cell cycle arrest in human K562 cells assessed as accumulation at G0/G1 phase at 5 uM measured after 24 hrs by flow cytometry analysis; format: functional, cell-based
Method in brief: (§2)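 K562 cells exposed to 5 µM for 24 h, then cell-cycle phase distribution measured by flow cytometry. Untreated cells served as negative control and DMSO as vehicle control. SEM of n = 3. Two-tailed Student's t-test, P < 0.05.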

[15] = tested on: K562; test: Cell cycle arrest in human K562 cells assessed as accumulation at S phase at 5 uM measured after 24 hrs by flow cytometry analysis; format: functional, cell-based; method in brief: as §2
[16] = tested on: K562; test: Cell cycle arrest in human K562 cells assessed as accumulation at G2/M phase at 5 uM measured after 24 hrs by flow cytometry analysis; format: functional, cell-based; method in brief: as §2
[17] = tested on: K562; test: Cell cycle arrest in human K562 cells assessed as increase in cells accumulation at G0/G1 phase measured after 24 to 72 hrs by flow cytometry analysis; format: functional, cell-based; conditions: dose microM 5-20, time hrs 24-72
Method in brief: (§3)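 K562 cells exposed to 5, 10 or 20 µM and sampled at 24, 48 and 72 h. Phase distribution (G0/G1, S, G2/M) measured by flow cytometry. Untreated and DMSO vehicle controls. SEM of n = 3. Two-tailed t-test, P < 0.05.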

[18] = tested on: K562; test: Cell cycle arrest in human K562 cells assessed as decrease in cells accumulation at S phase measured after 24 to 72 hrs by flow cytometry analysis; format: functional, cell-based; conditions: dose microM 5-20, time hrs 24-72; method in brief: as §3
[19] = tested on: K562; test: Cell cycle arrest in human K562 cells assessed as decrease in cells accumulation at G2/M phase measured after 24 to 72 hrs by flow cytometry analysis; format: functional, cell-based; conditions: dose microM 5-20, time hrs 24-72; method in brief: as §3
[20] = tested on: K562; test: Cell cycle arrest in human K562 cells assessed as increase in cells accumulation at G0/G1 phase at 5 to 20 uM measured by flow cytometry analysis; format: functional, cell-based; conditions: dose microM 5-20, time hrs 24-72, TDE = time-dependent effect; method in brief: as §3
[21] = tested on: K562; test: Cell cycle arrest in human K562 cells assessed as decrease in cells accumulation at S phase at 5 to 20 uM measured by flow cytometry analysis; format: functional, cell-based; conditions: dose microM 5-20, time hrs 24-72, TDE = time-dependent effect; method in brief: as §3
[22] = tested on: K562; test: Cell cycle arrest in human K562 cells assessed as decrease in cells accumulation at G2/M phase at 5 to 20 uM measured by flow cytometry analysis; format: functional, cell-based; conditions: dose microM 5-20, time hrs 24-72, TDE = time-dependent effect; method in brief: as §3
[23] = tested on: K562; test: Downregulation of PCNA expression in human K562 cells at 10 to 20 uM measured after 48 to 72 hrs by Western blot analysis; format: functional, cell-based; conditions: dose microM 10-20, time hrs 48-72
Method in brief: (§4)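 K562 cells treated at 10 or 20 µM for 24, 48 or 72 h. PCNA and cyclin D1 detected by Western blot, bands quantified and normalised to actin. Means of three separate experiments, SD, P < 0.05.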

[24] = tested on: K562; test: Induction of apoptosis in human K562 cells assessed as increase in cleaved PARP1 expression at 5 to 20 uM measured after 72 hrs by Western blot analysis; format: functional, cell-based; conditions: dose microM 5-20, time 72.0 hrs
Method in brief: (§5)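 K562 cells treated 72 h at 5, 10 or 20 µM alongside DMSO vehicle control. Cleaved PARP1 and caspase 3 detected by Western blot and normalised to actin. Means of at least two experiments, SD.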

[25] = tested on: K562; test: Induction of apoptosis in human K562 cells assessed as increase in activated caspase-3 expression at 5 to 20 uM measured after 72 hrs by Western blot analysis; format: functional, cell-based; conditions: dose microM 5-20, time 72.0 hrs; method in brief: as §5
[26] = tested on: K562; test: Anticancer activity against human K562 cells assessed as cell growth inhibition at 1 uM by MTT assay relative to control; format: functional; conditions: read-out: GI
Method in brief: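 K562 cells given imatinib 1 µM or test compound 1 µM alone, or imatinib 1 µM plus test compound 1 µM. Proliferation read by MTT assay and expressed as % inhibition.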

[27] = tested on: K562; test: Potentiation of imatinib-induced anticancer activity against human K562 cells assessed as cell growth inhibition at 1 uM by MTT assay (reference value: 71%); format: functional; conditions: read-out: GI
[28] = Acute toxicity in po dosed mouse assessed as body weight loss; format: organism-based; conditions: in vivo
Method in brief: (§6)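 Healthy mice were given oral doses that increased over the study period. Each higher dose was given only if the previous dose was well tolerated. All animals were monitored for body weight loss, behavioural changes and mortality to set the maximum tolerated dose.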

[29] = Acute toxicity in po dosed mouse assessed as mortality; format: organism-based; conditions: in vivo; method in brief: as §6
[30] = Acute toxicity in po dosed mouse assessed as maximum tolerated dose; format: organism-based; conditions: in vivo; method in brief: as §6
[31] = tested on: K562; test: Potentiation of imatinib-induced antitumor activity against human K562 cells xenografted in mouse assessed as reduction in tumor volume at 100 mg/kg, ip administered for 30 days co-treated with imatinib at 100 mg/kg and measured every day for 30 days; format: functional, organism-based; conditions: time 30.0 day
Method in brief: (§7)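 Mice implanted subcutaneously in the right rear flank with 6 × 10⁶ K562 cells/100 μl in 50% matrigel. Dosed intraperitoneally: compound alone 200 mg/kg, or compound 100 mg/kg plus imatinib 100 mg/kg; controls were imatinib 100 mg/kg and saline. Tumour volume tracked over time, n = 6. Dunnett's test against control.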

[32] = tested on: K562; test: Antitumor activity against human K562 cells xenografted in mouse assessed as reduction in tumor volume at 200 mg/kg, ip administered for 30 days and measured every day for 30 days; format: functional, organism-based; conditions: time 30.0 day; method in brief: as §7
[33] = tested on: K562; test: Downregulation of cyclin-D1 expression in human K562 cells at 10 to 20 uM measured after 24 hrs by Western blot analysis; format: functional, cell-based; conditions: dose microM 10-20, time 24.0 hrs; method in brief: as §4
[34] = tested on: K562; test: Downregulation of PCNA expression in human K562 cells at 10 to 20 uM measured after 24 hrs by Western blot analysis; format: functional, cell-based; conditions: dose microM 10-20, time 24.0 hrs; method in brief: as §4

GI50 [2]: 73.3 µM | GI50 [3]: 26.5 µM | GI50 [4]: 47.3 µM | GI50 [5]: 49.1 µM | GI50 [6]: 59.2 µM | GI50 [7]: > 100 µM
Compound: O=C(COc1ccc(/C=C2\SC(=O)NC2=O)cc1)Nc1cccc(C(F)(F)F)c1
viability [1]: > 70%

Compound: O=C(COc1ccc(/C=C2\SC(=O)NC2=O)cc1)Nc1ccc(Cl)cc1C(F)(F)F
viability [1]: > 70% | GI50 [8]: > 100 µM | GI50 [9]: > 100 µM | GI50 [10]: 49.7 µM | GI50 [11]: 0.23 µM | GI50 [12]: 86.8 µM | GI50 [13]: > 100 µM | GI50 [2]: 56.7 µM | GI50 [3]: 28.9 µM | GI50 [4]: 32.5 µM | GI50 [5]: 67.5 µM | Activity [14]: Active | Activity [15]: Active | Activity [16]: Active | Activity [17]: Dose-dependent effect | Activity [18]: Dose-dependent effect | Activity [19]: Dose-dependent effect | Activity [20]: Tde | Activity [21]: Tde | Activity [22]: Tde | inhibition [23]: Active | Activity [24]: Dose-dependent effect | Activity [25]: Dose-dependent effect | inhibition of growth at 1 µM [26]: 65% | inhibition of growth at 1 µM [27]: 82% | Activity [28]: Non-Toxic | Activity [29]: Non-Toxic | MTD [30]: 2000 mg/kg | Activity [31]: Active | Activity [32]: Active | inhibition [33]: inactive | inhibition [34]: inactive
